Measured values published in ChEMBL document CHEMBL4138127, “Synthesis and evaluation of new pyridyl/pyrazinyl thiourea derivatives: Neuroprotection against amyloid-β-induced toxicity” (Eur J Med Chem, 2017).

Tests used:
[1] = species: Mus musculus; test: Inhibition of amyloid beta (1 to 42)-induced mPTP opening in mouse HT22 cells assessed as reduction in mitochondrial membrane potential loss by measuring green to red fluorescence ratio at 5 uM preincubated for 10 mins followed by amyloid beta (1 to 42) addition measured every 1 hr for 3 hrs by JC1 staining based fluorescence assay relative to control; type: cell-based
Summary of the method: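 HT-22 cells were seeded at 30,000 per well the day before and loaded with JC-1 (7.5 µM final) in phenol red-free Opti-MEM for 1 h 15 min at 37 °C, then PBS-washed. Compound solution (5 µM in Opti-MEM) was added for 10 min at 37 °C, followed by Aβ1-42 solution (5 µM). Red (ex/em 530/580) and green (485/530) fluorescence were read hourly for 3 h. Green/red ratio change was normalized to vehicle control as 100%.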

[2] = test system: ATP synthase; test: Inhibition of ATP synthase in mouse HT22 cells assessed as ATP production at 5 uM after 7 hrs by luciferase based assay relative to control; type: cell-based; design: scale not given: the % may be the effect or the level left; conditions: read-out: Activity
Summary of the method: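 HT-22 cells were seeded at 10,000 per well one day before, then given 5 µM compound for 7 h at 37 °C. After PBS washes, cells were lysed in 1% Triton X-100 in TBST. Protein was measured by BCA, and equal lysate amounts were assayed for ATP with a luciferase-based kit. Vehicle control was subtracted and percent inhibition was calculated relative to vehicle control ATP.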

[3] = species: Mus musculus; test: Inhibition of mPTP opening in mouse HT22 cells assessed as protection against amyloid beta (1 to 42)-induced toxicity by measuring cell viability at 5 uM preincubated for 10 mins followed by amyloid beta (1 to 42) addition measured after 24 hrs by MTT assay (reference value: 50 to 70%); type: cell-based
Summary of the method: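 HT-22 cells were seeded at 5000 per well the day before. Compound was added as a 10 µM solution for 10 min at 37 °C, then an equal volume of 10 µM Aβ1-42 was added, and cells were incubated 24 h at 37 °C. The table footnote states 5 µM of each. Viability was read by MTT (2 h, acidic Triton/isopropanol solubilization, A570). Protection was scaled to vehicle + Aβ as 0% and vehicle alone as 100%.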

[4] = Cytotoxicity against mouse HT22 cells assessed as cell viability at 5 uM after 24 hrs by MTT assay relative to control; type: cell-based, HT-22; conditions: read-out: Activity
Summary of the method: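 HT-22 mouse hippocampal cells were grown in DMEM with 10% FBS and penicillin/streptomycin at 37 °C under 5% CO2, seeded at 5000 per well and exposed to 5 µM compound for 24 h at 37 °C. MTT was added for 2 h, then formazan was dissolved in 10% Triton X-100/isopropanol/0.1 M HCl for 1 h at room temperature. A570 was read and vehicle control OD subtracted to give viability.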

Row | SMILES | Ratio [1] | activity at 7 h, 5 µM [2] | Activity [3] | viability at 24 h, 5 µM [4]
1 | S=C(Nc1ncccc1OCc1ccccc1)Nc1cccc2ccccc12 | 17.1% | 65% |  | 
2 | S=C(NCc1ccccc1)Nc1ncccc1OCc1ccccc1 | 75.3% |  |  | 
3 | S=C(Nc1ncccc1OCc1cccc(Cl)c1)Nc1cccc2ccccc12 | 26% | 107% | 18.6% | 123%
4 | S=C(Nc1cccc(Cl)c1)Nc1ncccc1OCc1ccccc1Cl | 14.2% | 103% | 22.7% | 116%
5 | CC(C)NC(=S)Nc1ncccc1OCc1cccc(F)c1 | 86% |  |  | 
6 | S=C(NCc1ccccc1)Nc1nccnc1OCc1ccccc1Cl | 5.3% | 85.1% | 3.8% | 105%
7 | CC(C)(C)NC(=S)Nc1ncccc1OCc1cccc(F)c1 | 123% |  |  | 
8 | Fc1cccc(COc2cccnc2NC(=S)Nc2cccc3ccccc23)c1 | 16.7% | 100% | 48.2% | 102%
9 | S=C(Nc1cccc(Cl)c1)Nc1ncccc1OCc1ccccc1 | 25.3% | 68% |  | 
10 | S=C(Nc1cccc(Cl)c1)Nc1ncccc1OCc1cccc(Cl)c1 | 38% | 104% | 51.8% | 98.3%
11 | CCNC(=S)Nc1ncccc1OCc1ccccc1Cl | 94.1% |  |  | 
12 | CC(C)NC(=S)Nc1ncccc1OCc1ccccc1Cl | 31.7% | 93.7% | -6.7% | 99.3%
13 | Cc1ccc(NC(=S)Nc2ncccc2OCc2ccccc2)cc1 | 23.3% | 66% |  | 
14 | CC(C)(C)NC(=S)Nc1ncccc1OCc1cccc(Cl)c1 | 112% |  |  | 
15 | CC(C)(C)NC(=S)Nc1ncccc1OCc1ccccc1 | 91% |  |  | 
16 | Cc1ccc(NC(=S)Nc2nccnc2OCc2cccc(F)c2)cc1 | 4.6% | 102% | 69.3% | 96.4%
17 | S=C(Nc1ncccc1OCc1ccccc1Cl)Nc1cccc2ccccc12 | 17.5% | 100% | 9.5% | 89.3%
18 | Cc1ccc(NC(=S)Nc2ncccc2OCc2cccc(Cl)c2)cc1 | 26% | 94.5% | 22.8% | 96.2%
19 | CC(C)(C)NC(=S)Nc1nccnc1OCc1cccc(F)c1 | 28.1% | 99.7% | 13.2% | 101%
20 | CC(C)NC(=S)Nc1nccnc1OCc1ccccc1Cl | 56.3% |  |  | 
21 | CC(C)NC(=S)Nc1nccnc1OCc1cccc(F)c1 | 43.1% |  |  | 
22 | NC(=O)CN1CCCC1=O [PIRACETAM] |  | 88% | 29% | 
23 | Cc1ccc(NC(=S)Nc2ncccc2OCc2ccccc2Cl)cc1 | 13% | 102% | 6.6% | 93.5%
24 | S=C(Nc1cccc(Cl)c1)Nc1nccnc1OCc1ccccc1Cl | 30.8% | 98% | 29.6% | 114%
25 | CCNC(=S)Nc1ncccc1OCc1ccccc1 | 66.8% |  |  | 
26 | CC(C)NC(=S)Nc1ncccc1OCc1ccccc1 | 45.2% |  |  | 
27 | CCNC(=S)Nc1ncccc1OCc1cccc(F)c1 | 88.7% |  |  | 
